Tested on: HEK-293T
Assay: Multiplex assay against HEK293T;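 for Population Tubulin-Different-Phenotype (%): share of the cells with healthy nuclei that show this phenotype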
Assay type: toxicity, cell-based
Settings: human
Procedure, shortened: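 Live cells were stained at seeding with Hoechst33342, BioTracker Green Microtubule Cytoskeleton Dye, MitoTracker Red and Annexin V Alexa Fluor 680. Following compound addition, they were imaged on a CQ1 microscope at 37°C and 5% CO2 and gated by CellPathfinder machine learning into Hoechst high-intensity objects or normal cells, with normal cells split into healthy, pyknosed or fragmented nuclei and pyknosed cells into mitotic or apoptotic. Tubulin, mitochondrial-mass and membrane-permeability phenotypes are per cents of healthy-nucleus cells.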

[1] = 12 h, 1 µM, compound concentration 1 uM, replicate 1
[2] = 12 h, 1 µM, compound concentration 1 uM, replicate 2
[3] = 12 h, 10 µM, compound concentration 10 uM, replicate 1
[4] = 12 h, 10 µM, compound concentration 10 uM, replicate 2
[5] = 24 h, 1 µM, compound concentration 1 uM, replicate 1
[6] = 24 h, 1 µM, compound concentration 1 uM, replicate 2
[7] = 24 h, 10 µM, compound concentration 10 uM, replicate 1
[8] = 24 h, 10 µM, compound concentration 10 uM, replicate 2
[9] = 48 h, 1 µM, compound concentration 1 uM, replicate 1
[10] = 48 h, 1 µM, compound concentration 1 uM, replicate 2
[11] = 48 h, 10 µM, compound concentration 10 uM, replicate 1
[12] = 48 h, 10 µM, compound concentration 10 uM, replicate 2

SMILES: CCCS(=O)(=O)c1nc(NC2CC2)cc(-c2ccc3c(ccn3C3CC(C)(C)NC(C)(C)C3)c2)n1
- Population Apoptotic (%) [1]: 58%
- Population Fragmented Nuclei (%) [1]: 8%
- Population Healthy Nuclei (%) [1]: 37%
- Population Hoechst High Intensity Objects (%) [1]: 13%
- Population Membrane Permeable-Phenotype (%) [1]: 4%
- Population Mitochondria Different-Phenotype (%) [1]: 86%
- Population Mitotic Cells (%) [1]: 41%
- Population Normal (%) [1]: 86%
- Population Pyknosed Nuclei (%) [1]: 53%
- Population Tubulin-Different-Phenotype (%) [1]: 80%
- Total Cell Count [1]: 351
- Population Apoptotic (%) [2]: 18%
- Population Fragmented Nuclei (%) [2]: 11%
- Population Healthy Nuclei (%) [2]: 24%
- Population Hoechst High Intensity Objects (%) [2]: 7%
- Population Membrane Permeable-Phenotype (%) [2]: 12%
- Population Mitochondria Different-Phenotype (%) [2]: 51%
- Population Mitotic Cells (%) [2]: 81%
- Population Normal (%) [2]: 92%
- Population Pyknosed Nuclei (%) [2]: 64%
- Population Tubulin-Different-Phenotype (%) [2]: 45%
- Total Cell Count [2]: 137
- Population Apoptotic (%) [3]: 65%
- Population Fragmented Nuclei (%) [3]: 63%
- Population Healthy Nuclei (%) [3]: 3%
- Population Hoechst High Intensity Objects (%) [3]: 9%
- Population Membrane Permeable-Phenotype (%) [3]: 16%
- Population Mitochondria Different-Phenotype (%) [3]: 16%
- Population Mitotic Cells (%) [3]: 34%
- Population Normal (%) [3]: 90%
- Population Pyknosed Nuclei (%) [3]: 33%
- Population Tubulin-Different-Phenotype (%) [3]: 16%
- Total Cell Count [3]: 650
- Population Apoptotic (%) [4]: 74%
- Population Fragmented Nuclei (%) [4]: 24%
- Population Healthy Nuclei (%) [4]: 1%
- Population Hoechst High Intensity Objects (%) [4]: 10%
- Population Membrane Permeable-Phenotype (%) [4]: 0%
- Population Mitochondria Different-Phenotype (%) [4]: 100%
- Population Mitotic Cells (%) [4]: 25%
- Population Normal (%) [4]: 89%
- Population Pyknosed Nuclei (%) [4]: 74%
- Population Tubulin-Different-Phenotype (%) [4]: 100%
- Total Cell Count [4]: 274
- Population Apoptotic (%) [5]: 60%
- Population Fragmented Nuclei (%) [5]: 10%
- Population Healthy Nuclei (%) [5]: 37%
- Population Hoechst High Intensity Objects (%) [5]: 14%
- Population Membrane Permeable-Phenotype (%) [5]: 2%
- Population Mitochondria Different-Phenotype (%) [5]: 79%
- Population Mitotic Cells (%) [5]: 39%
- Population Normal (%) [5]: 85%
- Population Pyknosed Nuclei (%) [5]: 52%
- Population Tubulin-Different-Phenotype (%) [5]: 80%
- Total Cell Count [5]: 345
- Population Apoptotic (%) [6]: 31%
- Population Fragmented Nuclei (%) [6]: 11%
- Population Healthy Nuclei (%) [6]: 34%
- Population Hoechst High Intensity Objects (%) [6]: 7%
- Population Membrane Permeable-Phenotype (%) [6]: 11%
- Population Mitochondria Different-Phenotype (%) [6]: 66%
- Population Mitotic Cells (%) [6]: 68%
- Population Normal (%) [6]: 92%
- Population Pyknosed Nuclei (%) [6]: 53%
- Population Tubulin-Different-Phenotype (%) [6]: 71%
- Total Cell Count [6]: 140
- Population Apoptotic (%) [7]: 60%
- Population Fragmented Nuclei (%) [7]: 63%
- Population Healthy Nuclei (%) [7]: 3%
- Population Hoechst High Intensity Objects (%) [7]: 11%
- Population Membrane Permeable-Phenotype (%) [7]: 26%
- Population Mitochondria Different-Phenotype (%) [7]: 5%
- Population Mitotic Cells (%) [7]: 39%
- Population Normal (%) [7]: 88%
- Population Pyknosed Nuclei (%) [7]: 32%
- Population Tubulin-Different-Phenotype (%) [7]: 10%
- Total Cell Count [7]: 639
- Population Apoptotic (%) [8]: 88%
- Population Fragmented Nuclei (%) [8]: 29%
- Population Healthy Nuclei (%) [8]: 4%
- Population Hoechst High Intensity Objects (%) [8]: 10%
- Population Membrane Permeable-Phenotype (%) [8]: 11%
- Population Mitochondria Different-Phenotype (%) [8]: 33%
- Population Mitotic Cells (%) [8]: 12%
- Population Normal (%) [8]: 89%
- Population Pyknosed Nuclei (%) [8]: 66%
- Population Tubulin-Different-Phenotype (%) [8]: 88%
- Total Cell Count [8]: 249
- Population Apoptotic (%) [9]: 54%
- Population Fragmented Nuclei (%) [9]: 15%
- Population Healthy Nuclei (%) [9]: 47%
- Population Hoechst High Intensity Objects (%) [9]: 17%
- Population Membrane Permeable-Phenotype (%) [9]: 7%
- Population Mitochondria Different-Phenotype (%) [9]: 58%
- Population Mitotic Cells (%) [9]: 45%
- Population Normal (%) [9]: 82%
- Population Pyknosed Nuclei (%) [9]: 37%
- Population Tubulin-Different-Phenotype (%) [9]: 79%
- Total Cell Count [9]: 417
- Population Apoptotic (%) [10]: 28%
- Population Fragmented Nuclei (%) [10]: 9%
- Population Healthy Nuclei (%) [10]: 61%
- Population Hoechst High Intensity Objects (%) [10]: 5%
- Population Membrane Permeable-Phenotype (%) [10]: 12%
- Population Mitochondria Different-Phenotype (%) [10]: 32%
- Population Mitotic Cells (%) [10]: 71%
- Population Normal (%) [10]: 94%
- Population Pyknosed Nuclei (%) [10]: 29%
- Population Tubulin-Different-Phenotype (%) [10]: 64%
- Total Cell Count [10]: 226
- Population Apoptotic (%) [11]: 69%
- Population Fragmented Nuclei (%) [11]: 67%
- Population Healthy Nuclei (%) [11]: 3%
- Population Hoechst High Intensity Objects (%) [11]: 11%
- Population Membrane Permeable-Phenotype (%) [11]: 31%
- Population Mitochondria Different-Phenotype (%) [11]: 0%
- Population Mitotic Cells (%) [11]: 30%
- Population Normal (%) [11]: 88%
- Population Pyknosed Nuclei (%) [11]: 29%
- Population Tubulin-Different-Phenotype (%) [11]: 0%
- Total Cell Count [11]: 663
- Population Apoptotic (%) [12]: 87%
- Population Fragmented Nuclei (%) [12]: 36%
- Population Healthy Nuclei (%) [12]: 19%
- Population Hoechst High Intensity Objects (%) [12]: 9%
- Population Membrane Permeable-Phenotype (%) [12]: 6%
- Population Mitochondria Different-Phenotype (%) [12]: 65%
- Population Mitotic Cells (%) [12]: 12%
- Population Normal (%) [12]: 90%
- Population Pyknosed Nuclei (%) [12]: 44%
- Population Tubulin-Different-Phenotype (%) [12]: 93%
- Total Cell Count [12]: 253

Source: ChEMBL document CHEMBL4689842, “EUbOPEN Chemogenomics Library wave 1” (2021)
